# Assay results reported in the EternaBench riboswitch data.
# Tested on: MS2 coat protein
# Experiment: apparent Kd, MS2 coat protein; higher = weaker binding; RNA-MaP array; FMN 200 µM where present
# In short: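 Designs on Illumina sequencing-chip clusters, transcribed by stalled E. coli RNA polymerase, were exposed to SNAP-549-labelled MS2 coat protein in doubling steps from 0.7 or 1.5 nM up to 3 µM, without and then with constant ligand. The buffer held 100 mM Tris-HCl pH 7.5, 80 mM KCl, 4 mM MgCl2, BSA, DTT, yeast tRNA and Tween-20. Apparent Kd values are medians of filtered per-cluster binding-curve fits to green signal normalised to red-channel RNA signal and control-cluster median Fmax.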
# [1] = designed as: ON switch for flavin mononucleotide, no ligand
# [2] = ligand present: flavin mononucleotide, designed as: ON switch for flavin mononucleotide
# [3] = designed as: OFF switch for flavin mononucleotide, no ligand
# [4] = ligand present: flavin mononucleotide, designed as: OFF switch for flavin mononucleotide
Sequence,apparent Kd [1] [nM],apparent Kd [2] [nM],apparent Kd [3] [nM],apparent Kd [4] [nM]
AAAAAAAAAACUCAGGAUAUAGAUUGUAGAACAUGAGGAUCACCCAUGUAGUGAAAGAAGAGAGACUAGAAGGGAGUAAAAAAAAA,85.7,74.7,–,–
AAAAAAAAAAGUGAGGAUAUGGGAAAAUUAACAUGAGGAUCACCCAUGUGAUAAAAAAAAAAAAACCAGAAGGUACAAAAAAAAAA,69.5,26.4,–,–
AAAAAACAUGAGGAUCACCCAUGUAAGGAUAUCUAAAAUAAAAGAAAAAUAAAGAAAAGGAGAAGGUACAAGGA,–,–,24.5,35.1
AAAAAACAUGAGGAUCACCCAUGUCAGGAUAUCAUAAAAAAAAAAAAAAAAAAAAAAGUGAGAAGGGACAAAAA,–,–,91.7,71.5
AAAAAACAUGAGGAUCACCCAUGUCCUCGGACAUGAGGAUAUGUACAGACUUCGGUCUGUACAGAAGGCAUGUCAA,658,585,–,–
AAAAAACAUGAGGAUCACCCAUGUGAGGAUAUGAUGAAAGAUUGAAAAAGGUUGAAAGUCAGAAGGUAUGUGAA,–,–,56.9,59.7
AAAAAACAUGAGGAUCACCCAUGUGAGGAUAUGAUGCGAAUAAAGAAAGAAGAAAGCAUCAGAAGGCACACCUA,–,–,50.1,83.9
AAAAAACAUGAGGAUCACCCAUGUGAGGAUAUUGGUAUUCAGGGUAUAAUCUCAAUAGCGAGAAGGCGCAUAAA,–,–,43.6,44.3
AAAAACGGAGGAUAUACAAAUUAAGGAAGAAAACACGAAAAACAUGAGGAUCACCCAUGUAGAAGGCCGGAAAA,–,–,22.6,28.2
AAAAACGUAGGAUAUACAUGAAAAAAAAAAAAAAAAAAAAGACAUGAGGAUCACCCAUGUAGAAGGGCGAAAAA,–,–,115,104
AAAAAGCGAGGAUAUACAUGAGGAUCACCCAUGUCAAACGGUAAGACCGCAGGAAACAGUAGAAGGCGCAAAAA,–,–,64.3,89.6
AAAAAGGCAGGAUAUACAUGAGGAUCACCCAUGUGAAAAAAAAAAAAAAAAAAAAAGUGUAGAAGGGUCAAAAA,–,–,56.9,46.7
AAAAAGGCAGGAUAUACGAGUCAAAGAAAAGACAAAAGGAGACAUGAGGAUCACCCAUGUAGAAGGGCCAAAAA,–,–,26.7,87.7
AAAAAGGUAGGAUAUACGAAAAAAAAGGGUAGAAAAAAAACACAUGAGGAUCACCCAUGUAGAAGGACCAAAAA,–,–,27.4,63
AAAAAGUCAGGAUAUACAUGAGGAUCACCCAUGUAGCAUACGAAAAAGAGUGUGCAGUGUAGAAGGGACAAAAA,–,–,27.1,25.7
AAAAAGUCAGGAUAUCGGAAAAAAAAAAAAAAAAGGAGAAACGAGAAGGGACAUGAGGAUCACCCAUGUAAAAA,–,–,51,46.7
AAAAAGUCAGGAUAUGCGAAGGCGUCUGAUAGACGAGGCUAGCAGAAGGGACAUGAGGAUCACCCAUGUAAAAA,–,–,31.9,45.2
AAAAAGUCAGGAUAUGCGAAGGCGUCUGAUAGACGAGGCUAGCAGAAGGGACAUGAGGAUCACCCAUGUGGAAA,–,–,79.4,135
AAAAAGUGAUGGUAGGAUAUUGGAAAAGCCACAUGAGGAUCACCCAUGUCAAAAAACCUAAAAAACAAGAAGGGCUGUUAUAAAAA,18.5,14.8,–,–

Sequence,apparent Kd [1] [nM],apparent Kd [2] [nM],apparent Kd [3] [nM],apparent Kd [4] [nM]
AAAACACAUGAGGAUCACCCAUGUAUCUGGACCAUAGGAUAUCCGCGCCCACUAGGGUGUGGAGAAGGGUGAGCCC,204,245,–,–
AAAACAUGAGGAUCACCCAUGUAAAGAUCUGUUAAUAGAAGUGAGGAUAUACUAAAUUUUAGGUAGUAGAAGGCACUGGGUACA,23.4,27.4,–,–
AAAACAUGAGGAUCACCCAUGUAAAGUUCGGUUAAUAGAGGUGAGGAUAUACUAAAUUUUGGGUGGUAGAAGGCACUGGGUACA,122,105,–,–
AAAACUGGAGGAUAUACAUGAGGAUCACCCAUGUGUGGGUAGGCUGUGUCGGCGUCAGGUAGAAGGCCACAAAA,–,–,92.3,136
AAAAGACAUGAGGAUCACCCAUGUCAGGAUAUCUAUAUUCAAGGGUCGGAGGGAAUACAGAGAAGGGAUGAGGG,–,–,21.8,24.8
AAAAGACAUGAGGAUCACCCAUGUGAAAACGUAGGAGGAUAUGUCGUGAAAAAAGACUUGACAGAAGGCCUGUGUC,97.7,30.8,–,–
AAAAGACAUGAGGAUCACCCAUGUGAAAACGUGCGAGGAUAUGUAUGGAAACCAUACUGUACAGAAGGCGUUUGUC,31.2,31.6,–,–
AAAAGCAACACAGGAUAUAUCACGGGUGAUUUGAUAGAAGGGUGAGCGAAAGAGAGCAACAUGAGGAUCACCCAUGUAUGUUUG,304,184,–,–
AAAAGGCAUCGUGACAUGAGGAUCACCCAUGUGAUUUGCUCACAGGAUAUCAUGCUCACGGAGCCUGAGAAGGGUGAAAGCUAA,28.7,54.7,–,–
AAAAGGUGAGGAUAUUCGGCGCCGGGAAGGUUGGUGCGGAUGAAGAAGGCACAUGAGGAUCACCCAUGUAAUAA,–,–,63,49.1
AAAAUCUAUUGAGGAUAUUCAUACACUGCAUACGGAGAAGGCAAACAAUCAUGAGGACAUGAGGAUCACCCAUGUUGUGACCAU,17.6,15.3,–,–
AAACAACAUGAGGAUCACCCAUGUAAGGAUAUGCGAGUUGGGUCAACGAAGGUUGAAGGCAGAAGGUAUAGGGU,–,–,58.5,50.4
AAACACGGACAUGAGGAUCACCCAUGUAAUAAUAACAUUGGGAGAAGGCCGAUUGCAAAGCAAUCGGAGGAUAUUCAUACCGUG,279,447,–,–
AAACACGGACAUGAGGAUCACCCAUGUGGCGAAAGCCUUGGGAGAAGGCAGUAUGCAAAGCAUUCUGAGGAUAUUCAUACCGUG,926,68.9,–,–
AAACACGGAGGAUAUACAGGUUCGGGAAACCGAACCGGCUGACAUGAGGAUCACCCAUGUAGAAGGCCGAAAUA,–,–,19.3,45.8
AAACAGUACGAGAAGGGCUACAUGAGGAUCACCCAUGUAGACGGUCGUGUGGCAGGAUAUCGAACACACCGAAAACGGUGCGUU,–,–,5.32,7.09
AAACAUGAGGAUCACCCAUGUAAACGAGAAGGGCGAGAGAGUAGAGGAUAGGAGAAAGAUGAGUCGCAGGAUAUCGACCUCAUA,16,17,–,–
AAACAUGUCCGAGGAUAUCUGAAAACAUUUUUAAGAGAAGGCGGACAUGAGGAUCACCCAUGUCUCUCCUCAUCAAAUCCAAAU,–,–,17.5,73.2
AAACAUGUCCGAGGAUAUCUGAGAUCACUUUCAAGAGAAGGCGGACAUGAGGAUCACCCAUGUCUCUCCUCAUCAACUCCAAAU,–,–,8.01,41.9

Sequence,apparent Kd [1] [nM],apparent Kd [2] [nM],apparent Kd [3] [nM],apparent Kd [4] [nM]
AAACAUGUCCGAGGAUAUCUGGAAACAUUUCCAAGAGAAGGCGGACAUGAGGAUCACCCAUGUCUCUCCUCAUCAAAUCCAAGU,–,–,24.6,287
AAACAUGUCCGAGGAUAUCUGGAAACAUUUUCAAGAGAAGGCGGACAUGAGGAUCACCCAUGUCUCUCCUCAUCCAAUCCAAGU,–,–,9.36,46.4
AAACGUAGAGGAUAUACAUAAGUAUUACGAAAGUAAUACAAACAUGAGGAUCACCCAUGUAGAAGGCUACGAAA,–,–,25.4,35.3
AAACUCAGAGGAUAUACAUAACACAGACUCUUCAUGCGUUCACAUGAGGAUCACCCAUGUAGAAGGCUGACAAC,–,–,23.2,85.1
AAAGAACUAGGAUAUACAUGAGGAUCACCCAUGUGCAGCUUAACGGCUCACACCUUAUGUAGAAGGAGUGACCG,–,–,16,19.3
AAAGAGCGAGGAUAUGCGUGCCGGUGCGGCCAGCCGAUGUGACAUGAGGAUCACCCAUGUAGAAGGCGCAGAAA,–,–,14.3,14.7
AAAGAUCCUCAGAAGGGCUCGUCCUAUAAGAUAGCAGGAUAUGAGGAGAUUGCCAAACAUGAGGAUCACCCAUGUAGUUGGAGU,83.5,14.8,–,–
AAAGUUGGUAGGCCCUCGGCACAUGAGGAUCACCCAUGUAAGGAGGAUAUGCCCGGUACCCGCUGGCAGAAGGCCUUAUAAGAA,–,–,12.2,110
AAAUAAAGCAGUGUGGUAAGAUCACAUGAGGAUCACCCAUGUAAGGAUAUGACGAGCAAAGCUCGUCAGAAGGUACGUCACUGC,–,–,34,133
AAAUAAAGUACCUUGAUAUCCUCACAUGAGGAUCACCCAUGUCAGGAUAUUUGUCCUAAAAGGACAGAGAAGGGACAAGGUAUA,–,–,5.82,6.19
AAAUAAGUUGCAGGAUAUUAUUUUUGAUAAAUAUAAGAAGGGCAACAAACCUCACAUGAGGAUCACCCAUGUACCCAUGUAUCU,–,–,65.5,30
AAAUAGGAAGGAUAUACGGCGGGAUACUGGUUCCACGUGUUACAUGAGGAUCACCCAUGUAGAAGGUCUGGUUA,–,–,24.7,55.4
AAAUCCGAAGGAUAUACAUCAAAAGCAAACUGACCCUCACGACAUGAGGAUCACCCAUGUAGAAGGUUGGAAAU,–,–,20.3,18.1
AAAUCCUACGAAGGAUAUACAAACAUGAGGAUCACCCAUGUGUGUUUCGUGUAACUGGAAUUCGGGUAGAAGGUCGUAGACAUA,–,–,33.2,20.8
AAAUCGGUAGGAUAUACGAUUUGGUACUAGACCGAGGAACCACAUGAGGAUCACCCAUGUAGAAGGACCAGAUA,–,–,20.7,13.9
AAAUCUUACGAAGGAUAUACAAACAUGAGGAUCACCCAUGUGUGUUUCGUGUUACUGAAAUUCGGGUAGAAGGUCGUAGACAUA,–,–,27.7,19.2
AAAUGAUAGUCAGGAUAUAAGUUGGAGCCUCGGUCGCACAUGAGGAUCACCCAUGUGUCUUGGAUUUAGAAGGGACAGAUGGGC,682,648,–,–
AAAUGCCUGUCGAUGCUCGACAUGAGGAUCACCCAUGUAUAGCAGGAUAUGCAGAACUGACUCGUGCAGAAGGGCUAUACCUAA,–,–,38.2,315
